MC4R barr agon: human MC4R agonism via beta-arrestin; U2OS MC4R beta-arrestin complementation, luminescence; percent of melanotan II response, DMSO zero; activation, % at 8.9 µM; actives 0.98% (n = 360,000); P32245;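 active = activation above a per-plate cutoff, the mean activation of sample wells on that plate plus 3 SD, cut at about 8% in these data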
MC4R antagonist: antagonists of human melanocortin 4 receptor (MC4R); inhibition, % at 6.5 µM; AID 540295; P32245; actives 0.48% (n = 360,000); MC4R-expressing cells, MTII-stimulated cAMP, LANCE TR-FRET;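 active = inhibition above its plate's cutoff, the mean of tested wells on that plate plus 3 SD, cut at about 29% in these data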
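system = U2OS cells with stable human MC4R expression | also added = Melanotan II challenge after compound preincubation | dosing = one concentration, 6.5 µM nominal | incubation = compound 30 min, challenge 1 h, detection 1 h | measured by = TR-FRET with Eu-cAMP and labeled anti-cAMP, 671 nm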
m5-HT2A agonist: agonists of mouse serotonin 5-HT2A receptor (HTR2A); P35363; CHO-K1 mHTR2A beta-arrestin complementation, luminescence; percent of 30 µM serotonin response; activation, % at 7.6 µM; actives 0.66% (n = 360,000); AID 624169;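 active = activation above a run cutoff, the mean activation of all tested compounds plus 3 SD, cut at about 14% in these data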
AHR act: activates the human aryl hydrocarbon receptor. P35869. actives 2.5% (n = 320,000). activation, % at 5 µM. AHR-responsive luciferase reporter cells, luminescence; in the data active = activation above about 47%
Target sequence (P35869 whole entry, looked up): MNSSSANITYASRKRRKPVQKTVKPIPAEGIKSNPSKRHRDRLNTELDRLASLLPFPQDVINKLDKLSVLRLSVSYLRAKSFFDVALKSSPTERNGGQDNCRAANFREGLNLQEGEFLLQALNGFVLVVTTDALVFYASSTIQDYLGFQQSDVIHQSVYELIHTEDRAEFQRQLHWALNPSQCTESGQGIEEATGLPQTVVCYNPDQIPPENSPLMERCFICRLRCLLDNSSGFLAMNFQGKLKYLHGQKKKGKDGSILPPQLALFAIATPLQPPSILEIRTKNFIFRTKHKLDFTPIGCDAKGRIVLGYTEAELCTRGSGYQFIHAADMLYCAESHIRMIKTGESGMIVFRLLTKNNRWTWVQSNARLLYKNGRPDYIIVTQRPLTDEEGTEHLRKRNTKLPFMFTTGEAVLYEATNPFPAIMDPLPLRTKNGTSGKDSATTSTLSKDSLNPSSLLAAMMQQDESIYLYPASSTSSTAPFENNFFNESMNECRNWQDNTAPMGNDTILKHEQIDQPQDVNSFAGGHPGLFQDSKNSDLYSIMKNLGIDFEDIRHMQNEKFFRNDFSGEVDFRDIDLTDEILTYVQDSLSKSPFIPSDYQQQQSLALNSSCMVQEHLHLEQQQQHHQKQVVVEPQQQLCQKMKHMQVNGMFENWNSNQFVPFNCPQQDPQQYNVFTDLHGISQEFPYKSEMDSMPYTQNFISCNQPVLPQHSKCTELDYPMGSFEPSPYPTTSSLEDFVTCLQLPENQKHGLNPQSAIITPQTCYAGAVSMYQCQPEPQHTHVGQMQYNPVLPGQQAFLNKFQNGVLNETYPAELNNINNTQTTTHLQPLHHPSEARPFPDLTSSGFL
FXN GAA850 act: activators of GAA850 frataxin (FXN) promoter; HEK293 lucGAA850 FXN promoter luciferase reporter, 24 h; percent of 10 µM SAHA response; activation, % at 6 µM; actives 0.56% (n = 360,000);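 active = activation above the average of all compounds screened plus 3 SD, cutoff fixed separately per campaign, cut at about 7.5% in these data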
Large screens that a line does not name were inactive. The list is not random: actives were taken first. Their share in the collection is about 4.7%.

Cc1cc(C(=O)NC(=S)Nc2ccccc2N2CCCC2)ccc1[N+](=O)[O-]	AHR act 49.7
CC(=O)NNC(=O)c1cc2c3ccccc3n(C)c2s1	AHR act 75
CSCCC(C)N1CCC(Oc2ccc(C(=O)NCc3ccccn3)cc2)CC1 (stereo not given)	none (no result: AHR act)
Cc1ccc2[nH]c(=O)c(-c3noc(C(C)C)n3)cc2c1	AHR act 54.9
Cc1ccccc1C(=O)N/N=C/c1ccc([N+](=O)[O-])s1	none
CCCCN1C(=O)C2(NNc3ccccc3O2)c2ccccc21 (stereo not given)	AHR act 69
O=C1NC[C@H](CCCCN2CCN(Cc3ccccc3)C(=O)C2=O)N(Cc2ccccc2)C1=O	none (no result: MC4R barr agon, MC4R antagonist, AHR act, FXN GAA850 act)
O=c1[nH]c(SCCc2ccccc2)nc2c1CCC2	none (no result: AHR act)
COC(=O)[C@@]12C[C@@H](CC(=O)N3CCC(c4ccccc4)CC3)C(=O)N(Cc3cccc4ccccc34)C1=CCC(C)(C)C2	none (no result: MC4R barr agon, MC4R antagonist, AHR act, FXN GAA850 act)
COc1ccc(Nc2nc(NCCO)nc(N3CCCC3)n2)cc1	none
O=C1NC2(Nc3ccccc31)C(=O)Nc1ccccc12 (stereo not given)	AHR act 51
O=C(/C=C/c1ccccc1F)c1cccc([N+](=O)[O-])c1	AHR act 57.6
CC1(C)CC(=O)C/C(=N/Nc2nc3ccccc3s2)C1	none
C=CC[C@H](CC(=O)N(CCO)Cc1ccccc1)C(=O)N[C@H](COC(=O)[C@@H](CC=C)CC(=O)OC(C)(C)C)c1ccccc1	none
CCN(CC)S(=O)(=O)c1ccc(N2CCOCC2)c(NC(=O)c2ccc(N3CCCC3=O)cc2)c1	none
O=C(NC1CC1)C1=C[C@@H](c2c[nH]c3ccccc23)C[C@@H](OCCCCO)O1	AHR act 65
Cc1ccccc1Cn1ccc(NC(=O)c2cnn3c(C(F)(F)F)cc(-c4ccco4)nc23)n1	AHR act 48
COc1cc(OC)cc(-c2c(-c3ccc(C(C)=O)cc3)c3cc(-c4cccc5[nH]ccc45)ccc3n2C)c1	none
CCN1/C(=C/c2ccc3cc(C)ccc3[n+]2CC)Sc2ccccc21	none
CCCc1cc(=O)[nH]c(SCC(=O)NC2(C#N)CCCCC2)n1	none
O=C(NCCCn1ccnc1)c1cc([N+](=O)[O-])cc([N+](=O)[O-])c1	AHR act 48
Cc1cc(=O)oc2c(C(=O)/C=C\c3cccs3)c(O)ccc12	AHR act 73
COc1cc2c(oc(=O)c3cc(C)cc(OC)c32)c2c(C3OC(C)C(O)C(C)(O)C3O)ccc(O)c12 (stereo not given)	none (no result: AHR act)
O=C(NC1CC1)C1=C[C@@H](c2c[nH]c3ccccc23)C[C@@H](OCc2ccc(CO)cc2)O1	AHR act 76
CC[C@]12c3[nH]c4ccc(Cl)cc4c3CCN1C(=O)[C@@H](CC(=O)NC/C=C(\C)CCC=C(C)C)C[C@@H]2C(=O)N1CCN(C(=O)C2CC2)CC1	none (no result: AHR act)
O=S(=O)(c1ccc(S(=O)(=O)N(Cc2ccccc2)Cc2ccco2)cc1)N1CCCC1	MC4R barr agon 8.5
CCCNc1nc(Nc2ccc(C)cc2)nc(N2CCCC2)n1	AHR act 50
Cc1ccc([N+](=O)[O-])c(OCCN2CCNCC2)c1	none
NC(=O)c1oc2ccccc2c1NC(=O)c1ccco1	AHR act 47.2
COc1ccc(C=CC(=O)c2ccc([N+](=O)[O-])cc2)cc1	none (no result: AHR act)
Cc1cccc(N2C(=O)/C(=C/c3cccnc3)SC2=S)c1	none
CCCc1ccc(C2=Nn3c(nnc3C(C)C)SC2)cc1	none
N#Cc1c(NCCN)nc(NCc2ccccc2)c2c1CCN(Cc1ccccc1)C2	none (no result: AHR act)
Cc1cccc(C)c1Nc1nnc(SCc2nc3ccccc3c(=O)[nH]2)s1	AHR act 69
COc1cccc(Nc2nc(NCCO)c3ccccc3n2)c1	AHR act 49
Cn1c(=O)cc(OCC(=O)N2CCCc3ccccc32)c2ccccc21	AHR act 50
O=C(NNC(=O)c1ccc2nonc2c1)Nc1ccc(Cl)cc1	AHR act 77.2
Nc1nc2c(Br)ccc(Br)c2cc1C(=O)NCc1cccc2ccccc12	none (no result: MC4R barr agon, MC4R antagonist, AHR act, FXN GAA850 act)
CCOc1cc(-c2ccc(N)c(OCC)c2)ccc1N	AHR act 49.8
CCCCn1c(SCC(=O)NCc2ccc3c(c2)OCO3)nnc1C(CC)N(C)C (stereo not given)	none (no result: AHR act)
COCCCNc1nc2c(-c3cccc(C)c3)nnn2c2ccccc12	AHR act 49
CN1C(=O)/C(=C/c2ccccc2OCc2ccc(F)cc2)N(C)C1=S	AHR act 78
Clc1cccc(CN2CCN(c3ncccn3)CC2)c1Cl	none
C=C(C)c1cccc(C(C)(C)NC(=O)Nc2ccc(C(C)=O)cc2)c1	none
COc1ccc(S(=O)(=O)c2snnc2C)cc1	none
CN(C(=O)c1cccnc1)c1nnc(-c2cnccn2)s1	none
Cc1ccc([C@H]2C[C@@H](O)[C@H](n3cc(C4CC4)nn3)CN2C(=O)c2cccs2)cc1	none (no result: AHR act)
Cc1ccccc1CN1CCN(CC2CC3C=CC2C3)CC1 (stereo not given)	none
C/C(=N\Nc1cc(-c2ccccc2)nc(-c2ccc(Br)cc2)n1)c1cccc(N)c1	AHR act 71.2
COc1cc(NC(=O)c2onc(C)c2Cl)c(OC)cc1Cl	AHR act 60
CCOc1ccc(C(=O)NCC(=O)NC(C)CCc2ccccc2)cc1OCC (stereo not given)	none (no result: AHR act)
C/C(=N/NC(=O)c1ccc(Cl)s1)c1ccc(NC(=O)COc2ccc(Cl)cc2)cc1	AHR act 55.0
COc1cc([N+](=O)[O-])ccc1NC(=O)NCC1CCN(Cc2ccc(Cl)cc2)CC1	none
C=CCN1C(=O)c2ccccc2C1(O)Cc1ccccc1 (stereo not given)	none
Cc1ccc(/C([O-])=C(/C(=S)NCc2ccccc2)[n+]2cccc(CO)c2)cc1[N+](=O)[O-]	none (no result: AHR act)
CCOc1ccc(CCNC(=O)CS(=O)(=O)Cc2nc(-c3ccc(OC)cc3)oc2C)cc1	none
CC1CCC/C(=N/Nc2nc3ccccc3s2)C1 (stereo not given)	AHR act 61.5
CCOC(CCNC(=O)c1cc(-c2cccs2)nc2ccccc12)OCC	none
CC1CCC2(CC1)OCC1(CCC3(COC4(CCC(C)CC4)OC3)C1=O)CO2 (stereo not given)	MC4R barr agon 9.2
C=CCOc1c(CNc2ccc(S(N)(=O)=O)cc2)cccc1OC	none
CN(C)c1nc(N)c([N+](=O)[O-])c(NCCO)n1	none
[O-][n+]1onc2c1CCc1c-2nn(-c2ccccc2Cl)[n+]1[O-]	MC4R antagonist 36.9
CCN(CC)S(=O)(=O)c1ccc(C)c(NC(=O)COC(=O)C=C(C)C)c1	none
COc1ccc(Cl)cc1N(CC(=O)Nc1ccc2c(c1)OCO2)S(C)(=O)=O	AHR act 76
CC(=O)Nc1cccc(-c2csc(C(C)(NC(C)=O)c3ccccc3)n2)c1 (stereo not given)	none (no result: AHR act)
Cc1ccc(/C=N/NC(=O)c2cc(C)oc2C)cc1	none
COc1ccc(CCNC(=O)c2cc3ccc(Cl)cc3nc2N)cc1	none (no result: MC4R barr agon, MC4R antagonist, AHR act, FXN GAA850 act)
C=CCn1c(O)c(N=NC(=O)CNC(=O)c2cccs2)c2ccccc21	AHR act 61.3

Screening results: PubChem, The Scripps Research Institute Molecular Screening Center
